Test results as given in ChEMBL document CHEMBL4152233, “Design, synthesis and anthelmintic activity of 7-keto-sempervirol analogues” (Eur J Med Chem, 2018).
Active and inactive are the calls of the source.

Tests used:
Schistosoma mansoni [1] = experiment: Antischistosomal activity against schistosomula of Schistosoma mansoni assessed as effect on parasite phenotype by throughput high content image analysis; format: functional, organism-based
Procedure, shortened: (§1)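 Puerto Rican (NMRI) strain cercariae were mechanically transformed to schistosomula. About 120 larvae were co-cultured with compound for 72 hr at 37 °C, 5% CO2, at 0.625% DMSO final. Controls were DMSO and auranofin. Motility and phenotype were scored by automated image analysis, with a hit threshold of ≤-0.15 (phenotype) and ≤-0.35 (motility) in ≥70% of larvae. Runs were in duplicate, and IC50 was estimated from dose-response curves.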

Schistosoma mansoni [2] = experiment: Antischistosomal activity against schistosomula of Schistosoma mansoni assessed as effect on parasite motility by throughput high content image analysis; format: functional, organism-based; procedure, shortened: as §1
[3] = Cytotoxicity against human HepG2 cells after 24 hrs by MTT assay; format: cell-based
Procedure, shortened: (§2)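 Cells were grown to about 80% confluence (HepG2 in BME, MDBK in EMEM, each with 10% FBS). They were seeded at 2.5 x10^4 per well and rested 24 hr, then exposed 24 hr to compound at 100–0.01 µM (1.25% DMSO). Controls were DMSO and 1% Triton X-100. Viability was read by MTT, and CC50 came from dose-response curves run in triplicate.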

[4] = Cytotoxicity against MDBK cells after 24 hrs by MTT assay; format: cell-based, Bos taurus; details: cattle; procedure, shortened: as §2
[5] = Selectivity index, ratio of IC50 for human HepG2 cells to IC50 for antischistosomal activity against schistosomula of Schistosoma mansoni assessed as effect on parasite phenotype; format: toxicity; details: read-out: Ratio IC50
Procedure, shortened: (§3)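 Selectivity index was calculated as the CC50 from the HepG2 or MDBK MTT assay divided by the schistosomula phenotype or motility IC50 from the 72 hr image-based screen.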

[6] = Selectivity index, ratio of IC50 for human HepG2 cells to IC50 for antischistosomal activity against schistosomula of Schistosoma mansoni assessed as effect on parasite motility; format: toxicity; details: read-out: Ratio IC50; procedure, shortened: as §3
[7] = Selectivity index, ratio of IC50 for MDBK cells to IC50 for antischistosomal activity against schistosomula of Schistosoma mansoni assessed as effect on parasite phenotype; format: toxicity; details: cattle, read-out: Ratio IC50; procedure, shortened: as §3
[8] = Selectivity index, ratio of IC50 for MDBK cells to IC50 for antischistosomal activity against schistosomula of Schistosoma mansoni assessed as effect on parasite motility; format: toxicity; details: cattle, read-out: Ratio IC50; procedure, shortened: as §3
Fasciola hepatica [9] = experiment: Antifasciola activity against newly excysted juveline stage of Fasciola hepatica Italian assessed as effect on parasite phenotype after 72 hrs; format: functional, organism-based
Procedure, shortened: (§4)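 NEJs came from Italian-strain metacercariae, excysted either by pepsin/HCl or by needle rupture, then 1 hr in sodium tauroglycocholate. They were plated at 25 per well in RPMI-1640 with 1% FCS. Screening was at 25 and 12.5 µM, then titration from 10 to 0.625 µM (0.16% DMSO). Controls were DMSO and 10 µM triclabendazole. Motility and phenotype were scored at 72 hr, with IC50 from dose-response curves.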

Fasciola hepatica [10] = experiment: Antifasciola activity against newly excysted juveline stage of Fasciola hepatica Italian assessed as effect on parasite motility after 72 hrs; format: functional, organism-based; procedure, shortened: as §4
[11] = Selectivity index, ratio of IC50 for human HepG2 cells to IC50 for newly excysted juveline stage of Fasciola hepatica Italian assessed as effect on parasite phenotype; format: toxicity; details: read-out: Ratio IC50
Procedure, shortened: (§5)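 Selectivity index was calculated as the CC50 from the HepG2 or MDBK MTT assay divided by the F. hepatica NEJ phenotype or motility IC50 from the 72 hr manual scoring assay.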

[12] = Selectivity index, ratio of IC50 for human HepG2 cells to IC50 for newly excysted juveline stage of Fasciola hepatica Italian assessed as effect on parasite motility; format: toxicity; details: read-out: Ratio IC50; procedure, shortened: as §5
[13] = Selectivity index, ratio of IC50 for MDBK cells to IC50 for newly excysted juveline stage of Fasciola hepatica Italian assessed as effect on parasite phenotype; format: toxicity; details: cattle, read-out: Ratio IC50; procedure, shortened: as §5
[14] = Selectivity index, ratio of IC50 for MDBK cells to IC50 for newly excysted juveline stage of Fasciola hepatica Italian assessed as effect on parasite motility; format: toxicity; details: cattle, read-out: Ratio IC50; procedure, shortened: as §5
Schistosoma mansoni [15] = experiment: Antischistosomal activity against adult stage of Schistosoma mansoni assessed as effect on parasite motility after 72 hrs by microscopic method; format: functional, organism-based
Procedure, shortened: (§6)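 Mice were infected percutaneously with 200 cercariae, and adults were recovered by portal perfusion at seven weeks. Three worm pairs per well in modified DMEM with 10% FCS were given compound at 50, 25, 12.5 and 6.25 µM final (0.3% DMSO) for 72 hr at 37 °C, 5% CO2. Controls were DMSO and auranofin. Worms were scored manually by microscopy at 24, 48 and 72 hr. Experiments were run in duplicate.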

Schistosoma mansoni [16] = experiment: Antischistosomal activity against schistosomula of Schistosoma mansoni at 25 uM by throughput high content image analysis; format: functional, organism-based; procedure, shortened: as §1
Schistosoma mansoni [17] = experiment: Antischistosomal activity against schistosomula of Schistosoma mansoni at 10 uM by throughput high content image analysis; format: functional, organism-based; procedure, shortened: as §1
Schistosoma mansoni [18] = experiment: Antischistosomal activity against schistosomula of Schistosoma mansoni at 1 uM by throughput high content image analysis; format: functional, organism-based
Schistosoma mansoni [19] = experiment: Antischistosomal activity against adult stage of Schistosoma mansoni at 50 uM after 24 to 72 hrs by microscopic method; format: functional, organism-based; procedure, shortened: as §6
Schistosoma mansoni [20] = experiment: Antischistosomal activity against adult stage of Schistosoma mansoni assessed as effect on parasite motility up to 12.5 uM after 72 hrs by microscopic method; format: functional, organism-based; procedure, shortened: as §6
Schistosoma mansoni [21] = experiment: Antischistosomal activity against adult stage of Schistosoma mansoni assessed as appearance of abnormal shaped eggs at 6.25 uM after 72 hrs by fluorescence microscopic method; format: functional, organism-based
Procedure, shortened: (§7)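 Adult worm pairs from infected MF-1 mice were cultured 72 hr at 37 °C, 5% CO2, in modified DMEM with 10% FCS. At 72 hr, eggs were collected from each well, counted, pelleted at 200 x g, fixed in 10% formaldehyde in PBS, and viewed under natural light and a GFP filter.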

Schistosoma mansoni [22] = experiment: Antischistosomal activity against adult stage of Schistosoma mansoni assessed as appearance of smaller eggs at 6.25 uM after 72 hrs by fluorescence microscopic method; format: functional, organism-based; procedure, shortened: as §7
Schistosoma mansoni [23] = experiment: Antischistosomal activity against adult stage of Schistosoma mansoni assessed as loss of lateral spine in eggs at 6.25 uM after 72 hrs by fluorescence microscopic method; format: functional, organism-based; procedure, shortened: as §7
Schistosoma mansoni [24] = experiment: Antischistosomal activity against adult stage of Schistosoma mansoni assessed as irregular auto-fluorescence of eggs at 6.25 uM after 72 hrs by fluorescence microscopic method; format: functional, organism-based; procedure, shortened: as §7
Fasciola hepatica [25] = experiment: Antifasciola activity against immature stage of Fasciola hepatica Italian assessed as effect on parasite motility after 72 hrs; format: functional, organism-based
Fasciola hepatica [26] = experiment: Antifasciola activity against adult stage of Fasciola hepatica Italian assessed as effect on parasite motility after 72 hrs; format: functional, organism-based
Schistosoma mansoni [27] = experiment: Antischistosomal activity against male adult stage of Schistosoma mansoni assessed as tegumental disruption throughtout the whole body at 25 uM after 72 hrs by osmium tetroxide staining-based scanning electron microscopic method; format: functional, organism-based
Schistosoma mansoni [28] = experiment: Antischistosomal activity against male adult stage of Schistosoma mansoni assessed as loss of spinous tubercles natural shape at 25 uM after 72 hrs by osmium tetroxide staining-based scanning electron microscopic method; format: functional, organism-based
Schistosoma mansoni [29] = experiment: Antischistosomal activity against female adult stage of Schistosoma mansoni assessed as tegumental disruption throughtout the whole body at 25 uM after 72 hrs by osmium tetroxide staining-based scanning electron microscopic method; format: functional, organism-based
Schistosoma mansoni [30] = experiment: Antischistosomal activity against female adult stage of Schistosoma mansoni assessed as loss of spinous tubercles natural shape at 25 uM after 72 hrs by osmium tetroxide staining-based scanning electron microscopic method; format: functional, organism-based
Fasciola hepatica [31] = experiment: Antifasciola activity against adult stage of Fasciola hepatica Italian assessed as decoration of ventral surface by swollen tegumantal ridges and smaller spines at 40 uM after 72 hrs by osmium tetroxide staining-based scanning electron microscopic method; format: functional, organism-based
Fasciola hepatica [32] = experiment: Antifasciola activity against immature stage of Fasciola hepatica Italian assessed as loss of spines on ventral surface at 13.3 uM after 72 hrs by osmium tetroxide staining-based scanning electron microscopic method; format: functional, organism-based
Fasciola hepatica [33] = experiment: Antifasciola activity against immature stage of Fasciola hepatica Italian assessed as sloughing of tegument at 13.3 uM after 72 hrs by osmium tetroxide staining-based scanning electron microscopic method; format: functional, organism-based
Fasciola hepatica [34] = experiment: Antifasciola activity against immature stage of Fasciola hepatica Italian assessed as exposure of basal lamina at 13.3 uM after 72 hrs by osmium tetroxide staining-based scanning electron microscopic method; format: functional, organism-based

| IC50 (Schistosoma mansoni [1]) [µM] | IC50 (Schistosoma mansoni [2]) [µM] | IC50 (Fasciola hepatica [9]) [µM] | IC50 (Fasciola hepatica [10]) [µM] | IC50 (Schistosoma mansoni [15]) [µM] | SMILES | CC50 at 24 h [3] [µM] | CC50 at 24 h [4] [µM] | selectivity ratio [5] | selectivity ratio [6] | selectivity ratio [7] | selectivity ratio [8] | selectivity ratio [11] | selectivity ratio [12] | selectivity ratio [13] | selectivity ratio [14] | Activity (Schistosoma mansoni [16]) | other results |
| --- | --- | --- | --- | --- | --- | --- | --- | --- | --- | --- | --- | --- | --- | --- | --- | --- | --- |
| 28 | 21.9 | – | – | – | CC1(C)CCC[C@]2(C)c3ccc(O)cc3C(=O)C[C@@H]12 (relative stereo) | 65.1 | > 100 | 2.3 | 3 | – | – | – | – | – | – | – | – |
| 6.8 | 6.3 | 3.2 | 2.5 | 19.9 | CC1(C)CCC[C@]2(C)c3ccc(O)cc3CC[C@@H]12 | 25.6 | 32.5 | 3.8 | 4.1 | 4.8 | 5.2 | 8 | 10.2 | 10.2 | 13 | Active | Activity (Schistosoma mansoni [17]): Active; Activity (Schistosoma mansoni [18]): inactive; Activity (Schistosoma mansoni [19]): Active; Activity (Schistosoma mansoni [20]): Active; Activity (Schistosoma mansoni [21]): Active; Activity (Schistosoma mansoni [22]): Active; Activity (Schistosoma mansoni [23]): Active; Activity (Schistosoma mansoni [24]): Active; IC50 (Fasciola hepatica [25]): 10.4 µM; IC50 (Fasciola hepatica [26]): 28.4 µM; Activity (Schistosoma mansoni [27]): Active; Activity (Schistosoma mansoni [28]): Active; Activity (Schistosoma mansoni [29]): Active; Activity (Schistosoma mansoni [30]): Active; Activity (Fasciola hepatica [31]): Active; Activity (Fasciola hepatica [32]): Active; Activity (Fasciola hepatica [33]): Active; Activity (Fasciola hepatica [34]): Active |
| 43.4 | 27.9 | – | – | – | COc1ccc2c(c1)CC[C@H]1C(C)(C)CCC[C@]21C (relative stereo) | 89 | > 100 | 2.1 | 3.3 | – | – | – | – | – | – | – | – |

The remaining lines, values behind:

| SMILES | IC50 (Schistosoma mansoni [1]) [µM] | IC50 (Schistosoma mansoni [2]) [µM] | IC50 (Fasciola hepatica [9]) [µM] | IC50 (Fasciola hepatica [10]) [µM] | IC50 (Schistosoma mansoni [15]) [µM] | CC50 at 24 h [3] [µM] | CC50 at 24 h [4] [µM] | selectivity ratio [5] | selectivity ratio [6] | selectivity ratio [7] | selectivity ratio [8] | selectivity ratio [11] | selectivity ratio [12] | selectivity ratio [13] | selectivity ratio [14] | Activity (Schistosoma mansoni [16]) | other results |
| --- | --- | --- | --- | --- | --- | --- | --- | --- | --- | --- | --- | --- | --- | --- | --- | --- | --- |
| CC(C)c1cc2c(cc1O)C(=O)C[C@H]1C(C)(C)CCC[C@]21C | 21.9 | 26.2 | 16.8 | 13.1 | – | 80 | 63.8 | 3.7 | 3.1 | 2.9 | 2.4 | 4.8 | 6.1 | 3.8 | 4.9 | – | – |
| COc1ccc2c(c1)C(=O)C(=O)[C@@H]1C(C)(C)CCC[C@]21C (relative stereo) | 22.9 | 6.4 | – | – | > 50 | 84.9 | > 100 | 3.7 | 13.2 | – | – | – | – | – | – | Active | – |
| COc1ccc(CC(=O)C2=C(C)CCCC2(C)C)cc1 | 25.3 | 19.1 | – | – | > 50 | > 100 | 91.1 | – | – | 3.6 | 4.8 | – | – | – | – | Active | – |
| CC1=C(C(=O)Cc2ccc(C(C)C)cc2)C(C)(C)CCC1 | 25.4 | 18.2 | – | – | > 50 | 71.7 | > 100 | 2.8 | 3.9 | – | – | – | – | – | – | Active | – |
| CC1(C)CCC[C@]2(C)c3ccccc3C(=O)C[C@@H]12 (relative stereo) | 39.5 | 14.7 | – | – | – | 84.2 | > 100 | 2.1 | 5.7 | – | – | – | – | – | – | – | – |
| COc1ccc2c(c1)[C@@]1(C)CCCC(C)(C)[C@@H]1CC2=O (relative stereo) | 14.2 | 10.3 | 9.9 | 8.4 | > 50 | 33.1 | 70.6 | 2.3 | 3.2 | 5 | 6.9 | 3.3 | 3.9 | 7.1 | 8.3 | Active | IC50 (Fasciola hepatica [25]): 14.6 µM; IC50 (Fasciola hepatica [26]): 39.9 µM |
| CC1(C)CCC[C@]2(C)c3ccccc3C(=O)C(=O)[C@H]12 (relative stereo) | 25 | 13 | – | – | > 50 | > 100 | > 100 | – | – | – | – | – | – | – | – | Active | – |
